Reference: ChEMBL document CHEMBL5131571, “Design, Synthesis, and Evaluation of Lung-Retentive Prodrugs for Extending the Lung Tissue Retention of Inhaled Drugs” (J Med Chem, 2022)

Experiments:
[1] = Drug metabolism in rat lung homogenate assessed as 1-(((S)-2-Amino-3,3-dimethylbutanoyl)oxy)ethyl-4-(2-hydroxy-2,2-diphenylacetoxy)piperidine-1-carboxylate Hydrochloride intermediate formation at 1500 ng/ml by MS/MS analysis; assay type: ADME, tissue-based; settings: tissue homogenate
How it was run: (§1)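 Wistar Han rat lung homogenized, then diluted 1 in 4 by mass with water (pH 6.8). Incubated at nominal 1500 ng/mL, 37 °C. Breakdown followed over 1500 min by MS/MS against authenticated samples of prodrug, intermediate and parent.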

[2] = Drug metabolism in rat lung homogenate assessed as piperidin-4-yl-2-hydroxy-2,2-diphenylacetate formation at 1500 ng/ml by MS/MS analysis; assay type: ADME, tissue-based; settings: tissue homogenate; how it was run: as §1
[3] = Stability of compound in PBS at pH 6.5 assessed as half life by LC-MS analysis; assay type: physicochemical
How it was run: (§2)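 1000 ng/mL final (from 200 μg/mL D6-DMSO stock) in prewarmed matrix at 37 °C with continuous shaking, triplicate. Matrices: pH 6.5 or 7.4 phosphate buffer, 1 in 4 water-diluted Wistar Han lung homogenate (pH 6.8), or fresh rat blood. Timed aliquots quenched in MeCN with labetalol/reserpine internal standards. Half-life by MS, mean ± SD.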

[4] = Stability of compound in PBS at pH 7.4 assessed as half life by LC-MS analysis; assay type: physicochemical; how it was run: as §2
[5] = Stability in Crl Wistar Han rat lung homogenate at pH 6.8 assessed as half life by mass spectroscopic analysis; assay type: ADME, tissue-based; how it was run: as §2
[6] = Stability in Crl Wistar Han rat blood at pH 7.2 assessed as half life by mass spectroscopic analysis; assay type: ADME, tissue-based; how it was run: as §2
[7] = Protein binding to Crl Wistar Han rat lung homogenate assessed as free fraction by mass spectroscopic analysis; assay type: ADME, tissue-based
How it was run: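 Rapid equilibrium dialysis of spiked 1 in 4 Wistar Han rat lung homogenate (1000 ng/mL) against pH 6.5 PBS, 4 h, 37 °C, orbital shaking. Recovery and time-0/240 matrix controls included. Samples matrix-matched 1:1, MeCN precipitation with labetalol/reserpine internal standards, MS quantification. Triplicate, mean ± SD.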

[8] = Plasma concentration in Crl Sprague-Dawley rat at 0.2 mg/kg, IT measured at 0.25 hrs by LC-MS/MS analysis; assay type: ADME, organism-based
How it was run: (§3)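 Male Sprague Dawley rats, n = 3 per time point, given a single intratracheal dose of 0.2 mg/kg at 1 mL/kg in 5% ethanol in pH 6.5 PBS. Serial blood into EDTA, centrifuged for plasma. At 24 h, lungs taken after CO2 euthanasia, rinsed, blotted, weighed, snap-frozen and homogenized. Methanol/acetonitrile protein precipitation with imipramine internal standard. Quantified by LC–MS/MS.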

[9] = Plasma concentration in Crl Sprague-Dawley rat at 0.2 mg/kg, IT measured at 0.5 hrs by LC-MS/MS analysis; assay type: ADME, organism-based; how it was run: as §3
[10] = Plasma concentration in Crl Sprague-Dawley rat at 0.2 mg/kg, IT measured at 1 hr by LC-MS/MS analysis; assay type: ADME, organism-based; how it was run: as §3
[11] = Plasma concentration in Crl Sprague-Dawley rat at 0.2 mg/kg, IT measured at 2 hrs by LC-MS/MS analysis; assay type: ADME, organism-based; how it was run: as §3
[12] = Plasma concentration in Crl Sprague-Dawley rat at 0.2 mg/kg, IT measured at 3 to 24 hrs by LC-MS/MS analysis; assay type: ADME, organism-based; settings: in vivo, other, time 3-24 hrs; how it was run: as §3
[13] = Drug concentration in lung of Crl Sprague-Dawley rat at 0.2 mg/kg, IT measured at 24 hrs by LC-MS/MS analysis; assay type: ADME, organism-based; settings: read-out: Ct; how it was run: as §3
[14] = Drug metabolism in rat lung homogenate assessed as 1-(((R)-2-amino-3,3-dimethylbutanoyl)oxy)ethyl 4-(2-hydroxy-2,2-diphenylacetoxy)piperidine-1-carboxylate intermediate formation at 1500 ng/ml by MS/MS analysis; assay type: ADME, tissue-based; settings: tissue homogenate; how it was run: as §1

| SMILES | Drug metabolism [1] | Drug metabolism [2] | half-life [3] [h] | half-life [4] [h] | half-life [5] [h] | half-life [6] [h] | fraction unbound [7] | concentration at 0.25 h [8] [ng/mL] | concentration at 0.5 h [9] [ng/mL] | concentration at 1 h [10] [ng/mL] | concentration at 2 h [11] [ng/mL] | Cp [12] [ng/mL] | concentration at 24 h [13] [ng/mL] | Drug metabolism [14] |
| --- | --- | --- | --- | --- | --- | --- | --- | --- | --- | --- | --- | --- | --- | --- |
| CC(OC(=O)[C@@H](NC(=O)[C@@H](N)CCCCN)C(C)(C)C)OC(=O)N1CCC(OC(=O)C(O)(c2ccccc2)c2ccccc2)CC1.Cl.Cl (stereo not given in full) | Metabolite_Detected | Metabolite_Detected |  |  |  |  |  |  |  |  |  |  |  |  |
| CC(OC(=O)C[C@@H](N)CCCCN)OC(=O)N1CCC(OC(=O)C(O)(c2ccccc2)c2ccccc2)CC1.Cl.Cl (stereo not given in full) |  |  | 29.1 | 5.9 | 3.1 | 0.3 |  |  |  |  |  |  |  |  |
| CC(OC(=O)[C@H](NC(=O)[C@@H](N)CCCCN)C(C)(C)C)OC(=O)N1CCC(OC(=O)C(O)(c2ccccc2)c2ccccc2)CC1.Cl.Cl (stereo not given in full) |  | Metabolite_Detected |  |  |  |  | 0.005 | 2.03 | 1.63 | 2.1 | 1.25 | 1 | 20000 | Metabolite_Notdetected |
